Laboratory results reported in ChEMBL document CHEMBL1158458, “Virtual screening approach for the identification of new Rac1 inhibitors” (J Med Chem, 2009).
Activity calls are given as the source filed them. The calls are words filed in the database; no cut-off is given here.

Tests used:
[1] = target: Cell division control protein 42 homolog (Homo sapiens) (UniProt P60953); assay: Inhibition of Cdc42
[2] = target: Transforming protein RhoA (Homo sapiens) (UniProt P61586); assay: Inhibition of PDGF-BB-stimulated RhoA activity in human aortic smooth muscle cells assessed as reduction in ratio of RhoAGTP/RhoA levels at 25 uM after 4 hrs by pull-down assay
Method in brief: (§1)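 Cultured human aortic SMCs exposed to compound at 25 μM for 4 h, then stimulated with PDGF-BB (final 10 ng/mL) for 2 min. Active GTPase (Cdc42-GTP for line 2, RhoA-GTP for line 3) isolated by pull-down and expressed as the GTP-bound/total protein ratio. The Rac1 pull-down was run under the same conditions.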

[3] = target: Ras-related C3 botulinum toxin substrate 1 (Mus musculus) (UniProt P63001); assay: Inhibition of PDGF-BB-stimulated Rac1-mediated cellular events in mouse 3T3 cells assessed as induction of membrane ruffling formation at 25 uM after 48 hrs by fluorescent microscopy; type: cell-based; details: NIH3T3
Method in brief: (§2)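 Serum-starved 3T3 cells were treated with compound at 25 μM and stimulated with PDGF-BB. Lamellipodia and membrane ruffle formation at the cell edges were then scored, together with cytoskeletal rearrangement.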

[4] = target: Cell division control protein 42 homolog (Homo sapiens) (UniProt P60953); assay: Inhibition of PDGF-BB-stimulated Cdc42 activity in human aortic smooth muscle cells assessed as reduction in ratio of Cdc42GTP/Cdc42 levels at 25 uM after 4 hrs by pull-down assay; method in brief: as §1
[5] = target: Ras-related C3 botulinum toxin substrate 1 (Mus musculus) (UniProt P63001); assay: Inhibition of PDGF-BB-stimulated Rac1-mediated cellular events in mouse 3T3 cells assessed as induction of membrane lamillipodia at 25 uM after 48 hrs by fluorescent microscopy; type: cell-based; details: NIH3T3; method in brief: as §2
[6] = target: Ras-related C3 botulinum toxin substrate 1 (Homo sapiens, UniProt P63000); assay: Inhibition of PDGF-BB-stimulated Rac1 activity in human aortic smooth muscle cells assessed as reduction of Rac1GTP level after 4 hrs by G-LISA

Sequence of Transforming protein RhoA (Homo sapiens) (P61586 whole entry): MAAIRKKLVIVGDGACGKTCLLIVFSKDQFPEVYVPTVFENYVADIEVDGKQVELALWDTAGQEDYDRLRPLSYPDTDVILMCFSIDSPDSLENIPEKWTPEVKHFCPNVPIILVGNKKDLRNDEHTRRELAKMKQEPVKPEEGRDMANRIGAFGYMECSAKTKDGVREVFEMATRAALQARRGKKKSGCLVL
Sequence of Cell division control protein 42 homolog (Homo sapiens) (P60953 whole entry, looked up): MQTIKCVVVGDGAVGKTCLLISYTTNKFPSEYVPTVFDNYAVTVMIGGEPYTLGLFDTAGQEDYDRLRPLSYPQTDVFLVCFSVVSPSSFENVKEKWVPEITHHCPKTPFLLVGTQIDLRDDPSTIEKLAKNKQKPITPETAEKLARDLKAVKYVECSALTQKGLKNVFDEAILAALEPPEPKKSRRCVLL

| Compound | Activity [1] | Activity [2] | Activity [3] | Percent reduction in Cdc42-GTP/total Cdc42 ratio [4] [%] | Activity [5] | IC50 [6] [µM] |
| --- | --- | --- | --- | --- | --- | --- |
| COc1ccc(NC(=O)c2n[nH]c3ccccc23)cc1S(=O)(=O)N1CCCCC1 | Active | inactive | Active | < 25 | Active | – |
| CC(OC(=O)c1ccc2ccccc2c1O)C(=O)Nc1ccc(N2CCOCC2)cc1 (stereo not given) | Active | inactive | – | < 25 | – | – |
| O=C(CNc1ccc(F)c([N+](=O)[O-])c1)Nc1ccc(N2CCOCC2)cc1 | Active | inactive | – | < 25 | – | – |
| COc1cc2c(C#N)c(N3CCN(c4ccccc4OC)CC3)nc(N)c2c(N)n1 | Active | inactive | – | < 25 | – | 46.1 |
